Results as given in the RNAGym collection of RNA variant scans (doi:10.1038/s41586-018-0170-7).

B1: tRNA (parent)
chain: GUUCCGUUGGCGUAAUGGUAACGCGUCUCCCUCCUAAGGAGAAGACUGCGGGUUCGAGUCCCGUACGGAACG

Variants of: B1
Assay: yeast fitness, log relative to wild type (ln ratio); higher = fitter; tRNA-Arg(CCU), competitive growth, 37 C, 1 M NaCl
How it was run: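 Fitness is the natural log of a genotype's generation count divided by that of the wild type. A combinatorial library of tRNA-Arg(CCU) variants sat on a HIS3 centromeric plasmid in BY4742 lacking the chromosomal gene, from two independent transformations. Pools grew 4 generations in SC-HIS at 30 °C, then ~6.5 generations (~26.5 h) in SC-HIS 1M NaCl at 37 °C, with three outputs per input. Generations came from OD-scaled log2 output/input frequency, inverse-variance weighted across replicates, with variants counted by 125 bp paired-end Illumina sequencing.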

Point of comparison: GGUCCGUUGGCGUAAUGGUAACGCGUUUCCCUCCUAAGGAGACGACUGCGGGUUCGAGUCCCGUACGGAUCG, “yeast fitness (ln)” value -0.0184. Against it:
- GGUCCGUUGGCGUAAUGGUAACGCGUCUCCCUCCUAAGGAGACGACUGCGGGUUCGAGUCCCGUAAGGGUCG — lower, -0.231
- GGUCCGUUGGCGUAAUGGUAACGCGUCUCCCUCCUAAGGAGACGACUGCGGGUUCGAGUCCCGUAAGGGGCG — lower, -0.162
- GGUCCGUUGGCGUAAUGGUAACGCGUUUCCCUCCUAAGGAGACGAUUGCGGGUUCGAGUCCCGUACGGAUUG — lower, -0.0906
- GGUCCGUUGGCGUAAUGGUAACGCGUCUCCCUCCUAAGGAGAAGACUGCGGGUUCGAGUCCCGUACGGGGCG — lower, -0.147
- GGUCCGUUGGCGUAAUGGUAACGCGUCUCCCUCCUAAGGAGAAGACUGCGGGUUCGAGUCCCGUACGGGUCG — higher, -0.00206
- GGUCCGUUGGCGUAAUGGUAACGCGUCUCCCUCCUAAGGAGACGAUUGCGGGUUCGAGUCCCGUAUGGGAUG — lower, -0.279
- GGUCCGUUGGCGUAAUGGUAACGCGUCUCCCUCCUAAGGAGACGACUGCGGGUUCGAGUCCCGUAAGGAGUG — lower, -0.237
- GGUCCGUUGGCGUAAUGGUAACGCGUCUCCCUCCUAAGGAGACGACUGCGGGUUCGAGUCCCGUAUGGAUUG — lower, -0.351
- GGUCCGUUGGCGUAAUGGUAACGCGUUUCCCUCCUAAGGAGACGAUUGCGGGUUCGAGUCCCGUAAGGGGUG — lower, -0.183
- GGUCCGUUGGCGUAAUGGUAACGCGUUUCCCUCCUAAGGAGACGACUGCGGGUUCGAGUCCCGUACGGAACG — lower, -0.0611
- GGUCCGUUGGCGUAAUGGUAACGCGUUUCCCUCCUAAGGAGACGACUGCGGGUUCGAGUCCCGUACGGGUUG — lower, -0.364
- GGUCCGUUGGCGUAAUGGUAACGCGUUUCCCUCCUAAGGAGACGACUGCGGGUUCGAGUCCCGUACGGGACG — lower, -0.0811
- GGUCCGUUGGCGUAAUGGUAACGCGUCUCCCUCCUAAGGAGAAGACUGCGGGUUCGAGUCCCGUACGGGACG — lower, -0.112
- GGUCCGUUGGCGUAAUGGUAACGCGUCUCCCUCCUAAGGAGACGACUGCGGGUUCGAGUCCCGUAAGGGUUG — lower, -0.28
- GGUCCGUUGGCGUAAUGGUAACGCGUCUCCCUCCUAAGGAGAAGACUGCGGGUUCGAGUCCCGUACGGGGUG — lower, -0.191
- GGUCCGUUGGCGUAAUGGUAACGCGUUUCCCUCCUAAGGAGACGAUUGCGGGUUCGAGUCCCGUAAGGGAUG — lower, -0.34
- GGUCCGUUGGCGUAAUGGUAACGCGUCUCCCUCCUAAGGAGACGACUGCGGGUUCGAGUCCCGUAUGGAAUG — lower, -0.343
- GGUCCGUUGGCGUAAUGGUAACGCGUCUCCCUCCUAAGGAGACGACUGCGGGUUCGAGUCCCGUACGGAAUG — lower, -0.102
- GGUCCGUUGGCGUAAUGGUAACGCGUCUCCCUCCUAAGGAGACGAUUGCGGGUUCGAGUCCCGUAUGGGACG — lower, -0.199
- GGUCCGUUGGCGUAAUGGUAACGCGUUUCCCUCCUAAGGAGACGAUUGCGGGUUCGAGUCCCGUACGGGAUG — lower, -0.193
- GGUCCGUUGGCGUAAUGGUAACGCGUUUCCCUCCUAAGGAGACGAUUGCGGGUUCGAGUCCCGUAAGGGUUG — lower, -0.498
- GGUCCGUUGGCGUAAUGGUAACGCGUUUCCCUCCUAAGGAGACGACUGCGGGUUCGAGUCCCGUACGGGGCG — lower, -0.238
- GGUCCGUUGGCGUAAUGGUAACGCGUUUCCCUCCUAAGGAGACGACUGCGGGUUCGAGUCCCGUACGGGUCG — lower, -0.267
- GGUCCGUUGGCGUAAUGGUAACGCGUUUCCCUCCUAAGGAGACGACUGCGGGUUCGAGUCCCGUACGGGGUG — lower, -0.204
- GGUCCGUUGGCGUAAUGGUAACGCGUCUCCCUCCUAAGGAGACGAUUGCGGGUUCGAGUCCCGUAUGGAUCG — lower, -0.101
- GGUCCGUUGGCGUAAUGGUAACGCGUCUCCCUCCUAAGGAGACGAUUGCGGGUUCGAGUCCCGUAUGGAGCG — lower, -0.0585
- GGUCCGUUGGCGUAAUGGUAACGCGUCUCCCUCCUAAGGAGAAGACUGCGGGUUCGAGUCCCGUACGGAUUG — higher, -0.017
- GGUCCGUUGGCGUAAUGGUAACGCGUUUCCCUCCUAAGGAGACGAUUGCGGGUUCGAGUCCCGUACGGAGCG — lower, -0.227
- GGUCCGUUGGCGUAAUGGUAACGCGUUUCCCUCCUAAGGAGACGAUUGCGGGUUCGAGUCCCGUACGGAUCG — higher, -0.00371
- GGUCCGUUGGCGUAAUGGUAACGCGUCUCCCUCCUAAGGAGAAGACUGCGGGUUCGAGUCCCGUACGGGUUG — lower, -0.25
- GGUCCGUUGGCGUAAUGGUAACGCGUCUCCCUCCUAAGGAGACGAUUGCGGGUUCGAGUCCCGUAUGGAGUG — lower, -0.156
- GGUCCGUUGGCGUAAUGGUAACGCGUCUCCCUCCUAAGGAGAAGACUGCGGGUUCGAGUCCCGUACGGAUCG — higher, -0.00577
- GGUCCGUUGGCGUAAUGGUAACGCGUCUCCCUCCUAAGGAGAAGACUGCGGGUUCGAGUCCCGUACGGAGCG — lower, -0.0201
- GGUCCGUUGGCGUAAUGGUAACGCGUCUCCCUCCUAAGGAGACGACUGCGGGUUCGAGUCCCGUAUGGAACG — lower, -0.19
- GGUCCGUUGGCGUAAUGGUAACGCGUCUCCCUCCUAAGGAGACGACUGCGGGUUCGAGUCCCGUAAGGAACG — lower, -0.0672
- GGUCCGUUGGCGUAAUGGUAACGCGUCUCCCUCCUAAGGAGACGAUUGCGGGUUCGAGUCCCGUAUGGAUUG — lower, -0.214
- GGUCCGUUGGCGUAAUGGUAACGCGUCUCCCUCCUAAGGAGACGACUGCGGGUUCGAGUCCCGUAAGGAUUG — lower, -0.316
- GGUCCGUUGGCGUAAUGGUAACGCGUUUCCCUCCUAAGGAGACGACUGCGGGUUCGAGUCCCGUACGGGAUG — lower, -0.318
- GGUCCGUUGGCGUAAUGGUAACGCGUCUCCCUCCUAAGGAGACGAUUGCGGGUUCGAGUCCCGUAUGGAAUG — lower, -0.2
- GGUCCGUUGGCGUAAUGGUAACGCGUCUCCCUCCUAAGGAGACGAUUGCGGGUUCGAGUCCCGUACGGAAUG — lower, -0.0479
- GGUCCGUUGGCGUAAUGGUAACGCGUUUCCCUCCUAAGGAGACGAUUGCGGGUUCGAGUCCCGUACGGAACG — lower, -0.0622
- GGUCCGUUGGCGUAAUGGUAACGCGUUUCCCUCCUAAGGAGACGAUUGCGGGUUCGAGUCCCGUACGGGUUG — lower, -0.295
- GGUCCGUUGGCGUAAUGGUAACGCGUCUCCCUCCUAAGGAGACGACUGCGGGUUCGAGUCCCGUAAGGAGCG — lower, -0.103
- GGUCCGUUGGCGUAAUGGUAACGCGUCUCCCUCCUAAGGAGACGACUGCGGGUUCGAGUCCCGUAAGGAUCG — lower, -0.0996
- GGUCCGUUGGCGUAAUGGUAACGCGUCUCCCUCCUAAGGAGACGACUGCGGGUUCGAGUCCCGUAUGGGGCG — lower, -0.222
- GGUCCGUUGGCGUAAUGGUAACGCGUCUCCCUCCUAAGGAGACGACUGCGGGUUCGAGUCCCGUAUGGGUCG — lower, -0.307
- GGUCCGUUGGCGUAAUGGUAACGCGUCUCCCUCCUAAGGAGACGAUUGCGGGUUCGAGUCCCGUAUGGGGCG — lower, -0.173
- GGUCCGUUGGCGUAAUGGUAACGCGUCUCCCUCCUAAGGAGACGAUUGCGGGUUCGAGUCCCGUAUGGGUCG — lower, -0.172
- GGUCCGUUGGCGUAAUGGUAACGCGUUUCCCUCCUAAGGAGACGACUGCGGGUUCGAGUCCCGUACGGAGCG — lower, -0.178
- GGUCCGUUGGCGUAAUGGUAACGCGUUUCCCUCCUAAGGAGACGACUGCGGGUUCGAGUCCCGUACGGAGUG — lower, -0.151
- GGUCCGUUGGCGUAAUGGUAACGCGUCUCCCUCCUAAGGAGACGAUUGCGGGUUCGAGUCCCGUAUGGAACG — lower, -0.14
- GGUCCGUUGGCGUAAUGGUAACGCGUUUCCCUCCUAAGGAGAAGACUGCGGGUUCGAGUCCCGUACGGAACG — lower, -0.0566
- GGUCCGUUGGCGUAAUGGUAACGCGUUUCCCUCCUAAGGAGACGAUUGCGGGUUCGAGUCCCGUACGGGGUG — lower, -0.132
- GGUCCGUUGGCGUAAUGGUAACGCGUCUCCCUCCUAAGGAGAAGACUGCGGGUUCGAGUCCCGUACGGAGUG — lower, -0.268
- GGUCCGUUGGCGUAAUGGUAACGCGUCUCCCUCCUAAGGAGACGACUGCGGGUUCGAGUCCCGUAAGGGGUG — lower, -0.235
- GGUCCGUUGGCGUAAUGGUAACGCGUCUCCCUCCUAAGGAGACGAUUGCGGGUUCGAGUCCCGUAUGGGGUG — lower, -0.244
- GGUCCGUUGGCGUAAUGGUAACGCGUCUCCCUCCUAAGGAGACGACUGCGGGUUCGAGUCCCGUAUGGAGUG — lower, -0.22
- GGUCCGUUGGCGUAAUGGUAACGCGUCUCCCUCCUAAGGAGACGAUUGCGGGUUCGAGUCCCGUAUGGGUUG — lower, -0.413
- GGUCCGUUGGCGUAAUGGUAACGCGUUUCCCUCCUAAGGAGACGAUUGCGGGUUCGAGUCCCGUAAGGGGCG — lower, -0.21
- GGUCCGUUGGCGUAAUGGUAACGCGUUUCCCUCCUAAGGAGACGAUUGCGGGUUCGAGUCCCGUAAGGGUCG — lower, -0.175
- GGUCCGUUGGCGUAAUGGUAACGCGUUUCCCUCCUAAGGAGACGAUUGCGGGUUCGAGUCCCGUAAGGAGCG — lower, -0.16
- GGUCCGUUGGCGUAAUGGUAACGCGUUUCCCUCCUAAGGAGACGAUUGCGGGUUCGAGUCCCGUACGGGUCG — lower, -0.0275
- GGUCCGUUGGCGUAAUGGUAACGCGUUUCCCUCCUAAGGAGACGAUUGCGGGUUCGAGUCCCGUACGGGGCG — lower, -0.114
- GGUCCGUUGGCGUAAUGGUAACGCGUCUCCCUCCUAAGGAGACGACUGCGGGUUCGAGUCCCGUAUGGGUUG — lower, -0.468
- GGUCCGUUGGCGUAAUGGUAACGCGUCUCCCUCCUAAGGAGACGACUGCGGGUUCGAGUCCCGUAUGGGGUG — lower, -0.304
- GGUCCGUUGGCGUAAUGGUAACGCGUUUCCCUCCUAAGGAGACGACUGCGGGUUCGAGUCCCGUACGGAUUG — lower, -0.235
- GGUCCGUUGGCGUAAUGGUAACGCGUCUCCCUCCUAAGGAGACGACUGCGGGUUCGAGUCCCGUAUGGGAUG — lower, -0.455
- GGUCCGUUGGCGUAAUGGUAACGCGUUUCCCUCCUAAGGAGACGAUUGCGGGUUCGAGUCCCGUACGGGACG — lower, -0.0569
- GGUCCGUUGGCGUAAUGGUAACGCGUUUCCCUCCUAAGGAGACGAUUGCGGGUUCGAGUCCCGUAAGGAACG — lower, -0.124
- GGUCCGUUGGCGUAAUGGUAACGCGUUUCCCUCCUAAGGAGACGAUUGCGGGUUCGAGUCCCGUACGGAGUG — lower, -0.115
- GGUCCGUUGGCGUAAUGGUAACGCGUCUCCCUCCUAAGGAGAAGACUGCGGGUUCGAGUCCCGUACGGGAUG — lower, -0.101
- GGUCCGUUGGCGUAAUGGUAACGCGUCUCCCUCCUAAGGAGACGACUGCGGGUUCGAGUCCCGUAUGGAGCG — lower, -0.156
- GGUCCGUUGGCGUAAUGGUAACGCGUCUCCCUCCUAAGGAGACGACUGCGGGUUCGAGUCCCGUAUGGAUCG — lower, -0.268
- GGUCCGUUGGCGUAAUGGUAACGCGUCUCCCUCCUAAGGAGACGACUGCGGGUUCGAGUCCCGUAAGGAAUG — lower, -0.267
